# Several values for one entry are separate records, joined by “and”; a condition that tells them apart may be missing. Equal entries are not always repeated.
# Tested on: Fibroblast
# Assay: Multiplex assay against human fibroblast
# Type: toxicity, cell-based
# Summary of the method: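 Live cells were stained at seeding with Hoechst33342, BioTracker Green Microtubule Cytoskeleton Dye, MitoTracker Red and Annexin V Alexa Fluor 680, then imaged on a CQ1 microscope at 37°C and 5% CO2 after compound addition. CellPathfinder machine-learning gating split cells into Hoechst high-intensity objects or normal cells. Normal cells were split into healthy, pyknosed or fragmented nuclei, and pyknosed cells into mitotic or apoptotic. Tubulin, mitochondrial-mass and membrane-permeability phenotypes are per cents of healthy-nucleus cells.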
# [1] = 12 h, 1 µM, compound concentration 1 uM
# [2] = 12 h, 10 µM, compound concentration 10 uM
# [3] = 24 h, 1 µM, compound concentration 1 uM
# [4] = 24 h, 10 µM, compound concentration 10 uM
# [5] = 48 h, 1 µM, compound concentration 1 uM
# [6] = 48 h, 10 µM, compound concentration 10 uM
smiles,measurement,setting,value
CC(C)c1ccc(/C=N/NC(=O)c2ccc(O)cc2)cc1,Population Apoptotic (%),[1],12.07% and 15.38%
same,Population Fragmented Nuclei (%),[1],10.89% and 4%
same,Population Healthy Nuclei (%),[1],60.4% and 76.5%
same,Population Hoechst High Intensity Objects (%),[1],0%
same,Population Membrane Permeable-Phenotype (%),[1],4.1% and 2.61%
same,Population Mitochondria Different-Phenotype (%),[1],6.56% and 9.15%
same,Population Mitotic Cells (%),[1],87.93% and 84.62%
same,Population Normal (%),[1],100%
same,Population Pyknosed Nuclei (%),[1],28.71% and 19.5%
same,Population Tubulin-Different-Phenotype (%),[1],12.3% and 17.65%
same,Total Cell Count,[1],202 and 200
same,Population Fragmented Nuclei (%),[2],13.41% and 4.65%
same,Population Healthy Nuclei (%),[2],61.45% and 73.02%
same,Population Hoechst High Intensity Objects (%),[2],0%
same,Population Membrane Permeable-Phenotype (%),[2],8.18% and 2.55%
same,Population Mitochondria Different-Phenotype (%),[2],6.36% and 9.55%
same,Population Mitotic Cells (%),[2],95.56% and 77.08%
same,Population Normal (%),[2],100%
same,Population Pyknosed Nuclei (%),[2],25.14% and 22.33%
same,Population Tubulin-Different-Phenotype (%),[2],20% and 17.2%
same,Total Cell Count,[2],179 and 215
same,Population Apoptotic (%),[3],15% and 14.81%
same,Population Fragmented Nuclei (%),[3],10.53% and 4.39%
same,Population Healthy Nuclei (%),[3],71.93% and 82.44%
same,Population Hoechst High Intensity Objects (%),[3],0%
same,Population Membrane Permeable-Phenotype (%),[3],1.83% and 3.55%
same,Population Mitochondria Different-Phenotype (%),[3],4.27% and 7.1%
same,Population Mitotic Cells (%),[3],85% and 85.19%
same,Population Normal (%),[3],100%
same,Population Pyknosed Nuclei (%),[3],17.54% and 13.17%
same,Population Tubulin-Different-Phenotype (%),[3],12.2% and 18.34%
same,Total Cell Count,[3],228 and 205
same,Population Fragmented Nuclei (%),[4],10.93% and 4.82%
same,Population Healthy Nuclei (%),[4],66.12% and 76.75%
same,Population Hoechst High Intensity Objects (%),[4],0%
same,Population Membrane Permeable-Phenotype (%),[4],5.79% and 3.43%
same,Population Mitochondria Different-Phenotype (%),[4],7.44% and 5.14%
same,Population Mitotic Cells (%),[4],95.24% and 83.33%
same,Population Normal (%),[4],100%
same,Population Pyknosed Nuclei (%),[4],22.95% and 18.42%
same,Population Tubulin-Different-Phenotype (%),[4],14.88% and 16%
same,Total Cell Count,[4],183 and 228
same,Population Apoptotic (%),[5],27.27% and 44.44%
same,Population Fragmented Nuclei (%),[5],8% and 5.96%
same,Population Healthy Nuclei (%),[5],87.11% and 89.91%
same,Population Hoechst High Intensity Objects (%),[5],0%
same,Population Membrane Permeable-Phenotype (%),[5],1.02% and 3.57%
same,Population Mitotic Cells (%),[5],72.73% and 55.56%
same,Population Normal (%),[5],100%
same,Population Pyknosed Nuclei (%),[5],4.89% and 4.13%
same,Population Tubulin-Different-Phenotype (%),[5],9.18% and 15.31%
same,Total Cell Count,[5],225 and 218
same,Population Apoptotic (%),[6],40% and 30%
same,Population Fragmented Nuclei (%),[6],13.54% and 4.26%
same,Population Healthy Nuclei (%),[6],78.65% and 87.23%
same,Population Hoechst High Intensity Objects (%),[6],0%
same,Population Membrane Permeable-Phenotype (%),[6],3.31% and 2.44%
same,Population Mitochondria Different-Phenotype (%),[6],6.62% and 1.95%
same,Population Mitotic Cells (%),[6],60% and 70%
same,Population Normal (%),[6],100%
same,Population Pyknosed Nuclei (%),[6],7.81% and 8.51%
same,Population Tubulin-Different-Phenotype (%),[6],10.6% and 14.63%
same,Total Cell Count,[6],192 and 235
O=C1NCc2ccc3c(-c4cccc(Cl)c4)c[nH]c3c21,Population Apoptotic (%),[1],13.51% and 26.32%
same,Population Fragmented Nuclei (%),[1],16.45% and 5.58%
same,Population Healthy Nuclei (%),[1],59.21% and 76.74%
same,Population Hoechst High Intensity Objects (%),[1],0%
same,Population Membrane Permeable-Phenotype (%),[1],4.44% and 3.64%
same,Population Mitochondria Different-Phenotype (%),[1],8.89% and 8.48%
same,Population Mitotic Cells (%),[1],86.49% and 73.68%
same,Population Normal (%),[1],100%
same,Population Pyknosed Nuclei (%),[1],24.34% and 17.67%
same,Population Tubulin-Different-Phenotype (%),[1],10% and 13.33%
same,Total Cell Count,[1],152 and 215
same,Population Apoptotic (%),[2],23.21% and 34.92%
same,Population Fragmented Nuclei (%),[2],9.88% and 1.93%
same,Population Healthy Nuclei (%),[2],57.56% and 67.63%
same,Population Hoechst High Intensity Objects (%),[2],0%
same,Population Membrane Permeable-Phenotype (%),[2],3.03% and 5%
same,Population Mitochondria Different-Phenotype (%),[2],15.15% and 17.86%
same,Population Mitotic Cells (%),[2],76.79% and 65.08%
same,Population Normal (%),[2],100%
same,Population Pyknosed Nuclei (%),[2],32.56% and 30.43%
same,Population Tubulin-Different-Phenotype (%),[2],8.08% and 17.14%
same,Total Cell Count,[2],172 and 207
same,Population Apoptotic (%),[3],18.75% and 20.59%
same,Population Fragmented Nuclei (%),[3],13.25% and 6.58%
same,Population Healthy Nuclei (%),[3],65.56% and 79.42%
same,Population Hoechst High Intensity Objects (%),[3],0%
same,Population Membrane Permeable-Phenotype (%),[3],7.07% and 4.66%
same,Population Mitochondria Different-Phenotype (%),[3],10.1% and 5.18%
same,Population Mitotic Cells (%),[3],81.25% and 79.41%
same,Population Normal (%),[3],100%
same,Population Pyknosed Nuclei (%),[3],21.19% and 13.99%
same,Population Tubulin-Different-Phenotype (%),[3],13.13% and 9.84%
same,Total Cell Count,[3],151 and 243
same,Population Apoptotic (%),[4],30.77% and 40.54%
same,Population Fragmented Nuclei (%),[4],11.59% and 4.85%
same,Population Healthy Nuclei (%),[4],64.63% and 77.18%
same,Population Hoechst High Intensity Objects (%),[4],0%
same,Population Membrane Permeable-Phenotype (%),[4],3.77%
same,Population Mitochondria Different-Phenotype (%),[4],12.26% and 8.81%
same,Population Mitotic Cells (%),[4],69.23% and 59.46%
same,Population Normal (%),[4],100%
same,Population Pyknosed Nuclei (%),[4],23.78% and 17.96%
same,Population Tubulin-Different-Phenotype (%),[4],9.43% and 8.81%
same,Total Cell Count,[4],164 and 206
same,Population Apoptotic (%),[5],20.83% and 38.89%
same,Population Fragmented Nuclei (%),[5],10.71% and 5.78%
same,Population Healthy Nuclei (%),[5],75% and 86.22%
same,Population Hoechst High Intensity Objects (%),[5],0%
same,Population Membrane Permeable-Phenotype (%),[5],4.76% and 5.67%
same,Population Mitotic Cells (%),[5],79.17% and 61.11%
same,Population Normal (%),[5],100%
same,Population Pyknosed Nuclei (%),[5],14.29% and 8%
same,Population Tubulin-Different-Phenotype (%),[5],7.94% and 9.28%
same,Total Cell Count,[5],168 and 225
same,Population Apoptotic (%),[6],20% and 60%
same,Population Fragmented Nuclei (%),[6],11.49% and 4.95%
same,Population Healthy Nuclei (%),[6],77.01% and 82.67%
same,Population Hoechst High Intensity Objects (%),[6],0%
same,Population Membrane Permeable-Phenotype (%),[6],2.24% and 5.99%
same,Population Mitochondria Different-Phenotype (%),[6],10.45% and 5.99%
same,Population Mitotic Cells (%),[6],80% and 40%
same,Population Normal (%),[6],100%
same,Population Pyknosed Nuclei (%),[6],11.49% and 12.38%
same,Population Tubulin-Different-Phenotype (%),[6],5.97% and 10.18%
same,Total Cell Count,[6],174 and 202
